16 compounds from ChEMBL document CHEMBL3352814, “Design, synthesis and biological evaluation of biphenylamide derivatives as Hsp90 C-terminal inhibitors” (Eur J Med Chem, 2015) can be followed below.

The source made the active and inactive calls. The calls are words filed in the database; no cut-off is given here.

Assay [1] deals with T1, Heat shock protein HSP90 (Homo sapiens) (UniProt P07900+P08238). Nature of the assay: Inhibition of HSP90 in human MCF7 cells assessed as induction of Her2 protein degradation at 0.1 to 5 uM after 24 hrs by Western blotting method. It counts as cell-based. In a few lines: (§1)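 MCF-7 cells, grown as for proliferation, treated 24 h with compound in DMSO (1% final). Geldanamycin 0.5 μM and DMSO served as controls. Lysis in cold RIPA with 1 mM PMSF, 2 mM orthovanadate and protease inhibitors, 1 h on ice, then cleared at 14000g, 10 min, 4 °C. BCA protein assay; 20 μg protein run reducing, blotted to nitrocellulose, probed with client antibodies, HRP chemiluminescence. High and low doses were 5-fold and 0.5-fold the antiproliferative value.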
(A western blot detects proteins with antibodies after separation by electrophoresis.)

Assay [2] in a line: Antiproliferative activity against human SKBR3 cells after 72 hrs by MTS/PMS assay. It counts as functional, cell-based. As to conditions: SK-BR-3, 72 h. In a few lines:
(§2)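 Cells kept in 1:1 Advanced DMEM/F12 with non-essential amino acids, 2 mM L-glutamine, penicillin/streptomycin and 10% FBS at 37 °C, 5% CO2. Seeded 2000 cells/well, attached overnight, then given compound at varying concentrations in DMSO (1% final) for 72 h. Viable cells read by MTS/PMS. Normalised to 1% DMSO wells as 100% proliferation. IC50 from separate experiments run in triplicate.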

For assay [3], the target named is T1, Heat shock protein HSP90 (Homo sapiens). The assay can be described thus: Inhibition of HSP90 in human MCF7 cells assessed as induction of Akt protein degradation at 0.5 times antiproliferative IC50 level after 24 hrs by Western blotting method. Format: cell-based. In a few lines: as §1
Assay [4] has the same target. The assay can be described thus: Inhibition of HSP90 in human MCF7 cells assessed as induction of Her2 protein degradation at 0.5 times antiproliferative IC50 level after 24 hrs by Western blotting method. Format: cell-based. In a few lines:
as §1

Assay [5] has the same target. The assay can be described thus: Inhibition of HSP90 in human MCF7 cells assessed as induction of Raf protein degradation at 0.1 to 5 uM after 24 hrs by Western blotting method. It counts as cell-based. Summed up: as §1
Assay [6] has the same target. The assay can be described thus: Inhibition of HSP90 in human MCF7 cells assessed as induction of Raf protein degradation at 0.5 times antiproliferative IC50 level after 24 hrs by Western blotting method. It counts as cell-based. Summed up: as §1
For assay [7] the target is unchanged. Nature of the assay: Inhibition of HSP90 in human MCF7 cells assessed as induction of Akt protein degradation at 0.1 to 5 uM after 24 hrs by Western blotting method. It counts as cell-based. Summed up:
as §1

In a further assay the test system is MCF7. Nature of the assay: Antiproliferative activity against human MCF7 cells after 72 hrs by MTS/PMS assay. Format: functional, cell-based. As to conditions: MCF7, 72 h. Summed up:
as §2

Assay [8] concerns the target T1, Heat shock protein HSP90 (Homo sapiens). Nature of the assay: Inhibition of HSP90 in human MCF7 cells assessed as induction of Raf protein degradation at 0.5 to 5 times antiproliferative IC50 level after 24 hrs by Western blotting method. It counts as cell-based. Summed up: as §1
Assay [9] shares this target. The assay can be described thus: Inhibition of HSP90 in human MCF7 cells assessed as induction of Akt protein degradation at 0.5 to 5 times antiproliferative IC50 level after 24 hrs by Western blotting method. Format: cell-based. Summed up:
as §1

Assay [10] shares this target. The assay can be described thus: Inhibition of HSP90 in human MCF7 cells assessed as induction of Her2 protein degradation at 0.5 to 5 times antiproliferative IC50 level after 24 hrs by Western blotting method. Format: cell-based. Summed up:
as §1

For orientation: IC50 means the concentration at which inhibition is half-maximal. Consider `COc1ccc(C(=O)Nc2ccc(-c3ccc(OC4CCN(C)CC4)cc3)cc2)cc1-c1ccc(OC(C)=O)cc1`, for which the inhibition entry in [1], in [5] and in [7] was “Dose-dependent effect” in each case. The results for the IC50 (in assay [2]; with MCF7) were 140 nM and 640 nM, respectively. Further, the inhibition entry in assay [3], in assay [4] and in [6] was “Active” in each case.

For the compound `COc1cccc(-c2cc(C(=O)Nc3cccc(-c4cccc(OC5CCN(C)CC5)c4)c3)ccc2OC)c1`, the half-inhibitory concentration (IC50) is 1620 nM in assay [2] and 2000 nM in the assay on MCF7. Also, the inhibition result in assay [3], in assay [4] and in assay [6] was “Active” throughout.

With `COc1ccc(C(=O)Nc2ccc(-c3ccc(OC4CCN(C)CC4)cc3)cc2)cc1`, the inhibition result in [8], in assay [9] and in assay [10] was “Active” each time. Further, the IC50 came out at 490 nM in [2] and 650 nM in the assay with MCF7.

`CN1CCC(Oc2ccc(-c3ccc(NC(=O)c4ccc5ccccc5c4)cc3)cc2)CC1`: the inhibition entry in assay [8], in assay [9] and in assay [10] was “Active” in each case. Moreover, the results for the IC50 (in assay [2]; in the assay with MCF7) were 220 nM and 580 nM, respectively.

Regarding `COc1cccc(-c2cc(C(=O)Nc3ccc(-c4ccc(OC5CCN(C)CC5)cc4)cc3)ccc2OC)c1`, the IC50 was 470 nM in assay [2] and 710 nM with MCF7. The inhibition result in [3], in assay [4] and in [6] was “Active” throughout.

Consider `CN1CCC(Oc2ccc(-c3ccc(NC(=O)c4ccc(Cl)cc4)cc3)cc2)CC1`, for which the inhibition entry in assay [8], in [9] and in [10] was “inactive” in each case. The IC50 in assay [2] is 570 nM; in the assay with MCF7, 520 nM.

In the case of `COc1ccc(C(=O)Nc2ccc(-c3ccc(OC4CCN(C)CC4)cc3)cc2)cc1-c1cccc(Cl)c1`, the results for the IC50 (in assay [2]; in the assay on MCF7) were 330 nM and 320 nM, respectively. The inhibition entry in assay [3], in [4] and in assay [6] was “Active” throughout.

Take `CC(C)=CCc1cc(C(=O)Nc2ccc(-c3ccc(OC4CCN(C)CC4)cc3)cc2)ccc1O`: the figures for the IC50 (in assay [2]; in the assay on MCF7) were 2270 nM and 1850 nM, respectively. The inhibition result in assay [3], in assay [4] and in [6] was “Active” in each case.

Consider `CC(C)=CCc1cc(C(=O)Nc2cccc(-c3cccc(OC4CCN(C)CC4)c3)c2)ccc1O`, for which the IC50 amounted to 2790 nM in assay [2] and 1170 nM in the assay with MCF7. Besides, the inhibition entry in [3], in [4] and in assay [6] was “Active” in each case.

As to `CN1CCC(Oc2ccc(-c3ccc(NC(=O)c4cc5ccccc5[nH]4)cc3)cc2)CC1`, the inhibition entry in [8], in assay [9] and in assay [10] was “Active” throughout. For the same compound, the results for the IC50 (in assay [2]; in the assay with MCF7) were 640 nM and 580 nM, respectively.

In the case of `CN1CCC(Oc2ccc(-c3ccc(NC(=O)c4ccc(I)cc4)cc3)cc2)CC1`, the inhibition result in assay [8], in assay [9] and in assay [10] was “inactive” throughout. The IC50 is 310 nM in [2] and 580 nM in the assay with MCF7.

Turning to `CN1CCC(Oc2ccc(-c3ccc(NC(=O)c4cccc(-c5ccccc5)c4)cc3)cc2)CC1`, the inhibition entry in assay [8], in assay [9] and in [10] was “Active” throughout. Also, the IC50 is 730 nM in assay [2] and 1150 nM with MCF7.

Turning to `CN1CCC(Oc2ccc(-c3ccc(NC(=O)c4cccc5ccccc45)cc3)cc2)CC1`, the inhibition entry in assay [8], in assay [9] and in [10] was “Active” each time. Further, the IC50 in [2] was 350 nM; in the assay on MCF7, 490 nM.

For `COc1ccc(C(=O)Nc2ccc(-c3ccc(OC4CCN(C)CC4)cc3)cc2)cc1-c1ccccc1`, the IC50 stood at 510 nM in assay [2] and 840 nM with MCF7. Moreover, the inhibition result in assay [3], in [4] and in assay [6] was “Active” throughout.

`CN1CCC(Oc2ccc(-c3ccc(NC(=O)c4ccc(Br)cc4)cc3)cc2)CC1`: the inhibition result in [8], in assay [9] and in [10] was “inactive” each time. Also, the IC50 (in [2]; in the assay on MCF7) was 520 nM throughout.

As for `Cc1ccc(C(=O)Nc2ccc(-c3ccc(OC4CCN(C)CC4)cc3)cc2)cc1Br`, the values for the IC50 (in assay [2]; with MCF7) were 2800 nM and 3350 nM, respectively.
